Here are results for eleven compounds from ChEMBL document CHEMBL4020709, “4-Indolyl-N-hydroxyphenylacrylamides as potent HDAC class I and IIB inhibitors in vitro and in vivo” (Eur J Med Chem, 2017).

For series [1], the system named is A549. The series is described as follows: cells. Format: functional. The conditions noted are these: Homo sapiens, A549, 48 h.
Series [2] concerns the target Histone deacetylase 1 (Homo sapiens, UniProt Q13547). Nature of the series: Inhibition of recombinant human full length HDAC1 using Fluor-de-Lys as substrate after 60 mins by spectrofluorimetric analysis.
The test system of series [3] is PC-3. Nature of the series: cells. Format: functional. The conditions noted are these: Homo sapiens, PC-3, 48 h.
Series [4] deals with ASPC1. Nature of the series: cells. It is filed as functional. The conditions noted are these: Homo sapiens, ASPC1, 48 h.
Series [5] deals with PC-3. Nature of the series: Antitumor activity against human PC3 cells xenografted in nude mouse assessed as tumor growth inhibition at 20 mg/kg, ip administered every other day for 18 days measured twice weekly. It is filed as functional. The conditions noted are these: PC-3, ip, 432 h, read-out: TGI. An outline of the steps: (§1)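 Male nude mice were implanted s.c. in the flank with PC3 cells (1 × 10^7 per mouse) mixed with Matrigel. Dosing began at a tumor size of about 100 mm³ and was given i.p. every other day for 18 days. Tumors were measured by caliper twice weekly, and volume was calculated as length × width²/2. %TGI was derived from mean tumor volume against the vehicle group, compared by one-way ANOVA.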
Background: Xenograft models place foreign cells or tissue in a host animal.

Series [6] deals with Mus musculus. Nature of the series: Downregulation of HDAC2 expression in nude mouse xenografted with human PC3 cells at 40 mg/kg, ip administered every other day for 18 days measured twice weekly by hematoxylin/eosin staining based immunohistochemical analysis. It is filed as functional, organism-based. The method, boiled down: (§2)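 PC3 xenograft tumors were formalin-fixed and paraffin-embedded, then sectioned. Sections were deparaffinized and rehydrated, and endogenous peroxidase was quenched with 3% H2O2. Antigen retrieval used pH 9 buffer at 80°C overnight, followed by blocking with fat-free milk. Primary antibody (acetyl-histone H3, HDAC1 or HDAC2) was applied at 4°C overnight, then secondary antibody, then Mayer's hematoxylin counterstain. Separate sections received H&E staining.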

Series [7] deals with Histone deacetylase 4 (Homo sapiens, UniProt P56524). Nature of the series: Inhibition of recombinant human full length HDAC4 using Fluor-de-Lys as substrate after 60 mins by spectrofluorimetric analysis.
Chain of Histone deacetylase 4 (P56524 whole entry): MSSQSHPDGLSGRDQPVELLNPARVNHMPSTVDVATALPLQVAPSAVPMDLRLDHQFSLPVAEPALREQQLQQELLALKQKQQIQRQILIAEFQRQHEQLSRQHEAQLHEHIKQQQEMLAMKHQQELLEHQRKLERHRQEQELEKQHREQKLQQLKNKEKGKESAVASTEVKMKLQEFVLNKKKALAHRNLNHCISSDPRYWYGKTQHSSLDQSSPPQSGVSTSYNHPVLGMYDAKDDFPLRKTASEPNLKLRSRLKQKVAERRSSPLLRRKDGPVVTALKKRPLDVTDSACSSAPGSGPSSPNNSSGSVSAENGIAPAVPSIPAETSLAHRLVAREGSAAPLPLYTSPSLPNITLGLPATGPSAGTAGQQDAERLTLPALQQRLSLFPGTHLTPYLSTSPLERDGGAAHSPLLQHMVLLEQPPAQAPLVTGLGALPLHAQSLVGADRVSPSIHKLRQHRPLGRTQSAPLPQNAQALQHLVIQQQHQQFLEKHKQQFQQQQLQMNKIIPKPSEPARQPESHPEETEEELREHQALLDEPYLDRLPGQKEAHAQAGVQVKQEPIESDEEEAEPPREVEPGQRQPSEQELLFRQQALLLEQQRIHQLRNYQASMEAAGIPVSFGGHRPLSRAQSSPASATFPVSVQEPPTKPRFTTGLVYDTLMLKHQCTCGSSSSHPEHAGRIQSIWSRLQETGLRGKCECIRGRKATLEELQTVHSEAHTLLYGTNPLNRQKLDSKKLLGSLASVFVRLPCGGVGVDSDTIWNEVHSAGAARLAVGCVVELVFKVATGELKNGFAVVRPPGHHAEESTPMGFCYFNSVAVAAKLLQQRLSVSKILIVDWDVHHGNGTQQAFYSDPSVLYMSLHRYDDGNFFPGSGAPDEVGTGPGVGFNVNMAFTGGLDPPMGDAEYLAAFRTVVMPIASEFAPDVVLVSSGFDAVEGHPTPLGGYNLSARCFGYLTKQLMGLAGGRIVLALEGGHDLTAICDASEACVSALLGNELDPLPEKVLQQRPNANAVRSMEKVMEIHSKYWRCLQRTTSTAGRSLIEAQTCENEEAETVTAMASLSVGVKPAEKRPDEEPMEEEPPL
The species named for series [8] is Homo sapiens. The conditions noted are these: at 1 µM.
Series [9] is filed under the species Homo sapiens. The conditions noted are these: at 1 µM. This is another data set of the same source.
The nature of series [10]: Inhibition of HDAC in human HeLa cell nuclear extract using […] as substrate after 30 mins by fluorescence assay. Format: cell-free. An outline of the steps: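 HeLa nuclear extract was incubated with fluorometric HDAC substrate in assay buffer at 37°C for 30 min. Lysine developer was then added for a further 30 min at 37°C. Fluorescence was read at ex 355/em 460 nm. Negative controls lacked extract, substrate, or both.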

Series [11] addresses Histone deacetylase 2 (Homo sapiens, UniProt Q92769). Nature of the series: Inhibition of recombinant human full length HDAC2 using Fluor-de-Lys as substrate after 60 mins by spectrofluorimetric analysis.
Series [12] deals with PC-3. Nature of the series: Antitumor activity against human PC3 cells xenografted in nude mouse assessed as tumor growth inhibition at 40 mg/kg, ip administered every other day for 18 days measured twice weekly. Format: functional. The conditions noted are these: PC-3, ip, 432 h, read-out: TGI. An outline of the steps: as §1
Series [13] relates to PC-3. The series is described as follows: Antitumor activity against human PC3 cells xenografted in nude mouse assessed as reduction in tumor volume administered ip every other day for 18 days measured twice weekly. It is filed as functional, organism-based. The method, boiled down: as §1
The target in series [14] is T1, Histone deacetylase 8 (Homo sapiens, UniProt Q9BY41).
T1 sequence (Q9BY41 whole entry): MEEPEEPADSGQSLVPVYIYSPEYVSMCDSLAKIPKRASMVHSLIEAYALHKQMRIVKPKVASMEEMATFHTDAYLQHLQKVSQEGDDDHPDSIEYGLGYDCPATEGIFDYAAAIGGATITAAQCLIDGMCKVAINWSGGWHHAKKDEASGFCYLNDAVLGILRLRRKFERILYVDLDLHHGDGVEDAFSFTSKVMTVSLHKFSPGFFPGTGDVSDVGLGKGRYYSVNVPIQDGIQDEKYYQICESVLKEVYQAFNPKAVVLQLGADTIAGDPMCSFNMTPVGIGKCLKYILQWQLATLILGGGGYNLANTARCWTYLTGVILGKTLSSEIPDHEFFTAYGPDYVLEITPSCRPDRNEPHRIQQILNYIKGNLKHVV
The series is described as follows: Inhibition of recombinant human full length HDAC8 using Fluor-de-Lys as substrate after 60 mins by spectrofluorimetric analysis.

The subject of series [15] is Mus musculus. Nature of the series: In-vivo inhibition of HDAC in ip dosed nude mouse xenografted with human PC3 cells assessed as upregulation of acetyl-histone 3 expression by hematoxylin/eosin staining based immunohistochemical analysis. Format: functional, organism-based. The method, boiled down: as §2
For series [16], the target named is T2, Protein deacetylase HDAC6 (Homo sapiens, UniProt Q9UBN7).
T2 sequence (Q9UBN7 whole entry): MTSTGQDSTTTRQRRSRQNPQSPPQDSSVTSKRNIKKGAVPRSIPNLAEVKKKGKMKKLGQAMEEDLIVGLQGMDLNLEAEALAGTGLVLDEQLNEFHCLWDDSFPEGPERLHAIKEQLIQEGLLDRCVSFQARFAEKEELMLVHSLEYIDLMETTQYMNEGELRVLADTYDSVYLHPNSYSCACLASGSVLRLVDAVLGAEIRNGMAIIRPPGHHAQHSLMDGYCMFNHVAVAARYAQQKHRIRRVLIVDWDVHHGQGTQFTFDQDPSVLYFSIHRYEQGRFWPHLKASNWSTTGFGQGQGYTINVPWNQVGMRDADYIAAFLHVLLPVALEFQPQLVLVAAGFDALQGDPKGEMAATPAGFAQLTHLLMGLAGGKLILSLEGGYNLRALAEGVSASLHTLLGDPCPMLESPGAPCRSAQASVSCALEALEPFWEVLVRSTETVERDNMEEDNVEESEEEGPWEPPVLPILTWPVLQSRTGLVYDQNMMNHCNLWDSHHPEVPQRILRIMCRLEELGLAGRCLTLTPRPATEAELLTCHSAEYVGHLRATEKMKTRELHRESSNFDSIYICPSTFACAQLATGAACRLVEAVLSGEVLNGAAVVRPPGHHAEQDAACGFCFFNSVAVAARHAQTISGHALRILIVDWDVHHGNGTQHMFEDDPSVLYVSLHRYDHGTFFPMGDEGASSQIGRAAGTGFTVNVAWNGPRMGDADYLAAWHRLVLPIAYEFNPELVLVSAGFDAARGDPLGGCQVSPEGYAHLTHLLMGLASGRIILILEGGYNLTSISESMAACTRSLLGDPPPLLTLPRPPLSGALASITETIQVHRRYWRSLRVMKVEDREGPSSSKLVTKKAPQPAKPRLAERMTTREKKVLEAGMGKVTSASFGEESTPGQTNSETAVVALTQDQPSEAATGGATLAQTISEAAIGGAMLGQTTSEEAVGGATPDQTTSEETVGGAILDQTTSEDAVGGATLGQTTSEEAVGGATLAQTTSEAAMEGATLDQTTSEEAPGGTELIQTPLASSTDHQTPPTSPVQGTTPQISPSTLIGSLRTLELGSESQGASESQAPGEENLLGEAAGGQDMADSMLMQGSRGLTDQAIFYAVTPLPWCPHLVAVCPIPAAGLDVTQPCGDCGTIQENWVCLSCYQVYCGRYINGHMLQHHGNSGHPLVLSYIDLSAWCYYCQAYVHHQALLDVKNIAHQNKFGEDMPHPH
Nature of the series: Inhibition of recombinant human full length HDAC6 using Fluor-de-Lys as substrate after 60 mins by spectrofluorimetric analysis.

For series [17], the system named is Mus musculus. The series is described as follows: Effect on HDAC1 expression in nude mouse xenografted with human PC3 cells at 20 and 40 mg/kg, ip administered every other day for 18 days measured twice weekly by hematoxylin/eosin staining based immunohistochemical analysis. Format: functional, organism-based. An outline of the steps: as §2
Series [18] has as its system MDA-MB-231. The series is described as follows: cells. Format: functional. The conditions noted are these: Homo sapiens, MDA-MB-231, 48 h.
In series [19] the test system is Mus musculus. The series is described as follows: Toxicity in nude mouse xenografted with human PC3 cells assessed as weight loss at 20 to 40 mg/kg, ip administered every other day for 18 days. Format: organism-based. The conditions noted are these: in vivo, 432 h. An outline of the steps:
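Male nude mice carried s.c. PC3 flank xenografts (1 × 10^7 cells with Matrigel). They received i.p. vehicle, 20 mg/kg or 40 mg/kg every other day for 18 days, and body weight (g) was tracked over the study.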

Calls of active or inactive are those of the source. The calls are words filed in the database; no cut-off is given here.

Chain of Histone deacetylase 2 (Q92769 whole entry): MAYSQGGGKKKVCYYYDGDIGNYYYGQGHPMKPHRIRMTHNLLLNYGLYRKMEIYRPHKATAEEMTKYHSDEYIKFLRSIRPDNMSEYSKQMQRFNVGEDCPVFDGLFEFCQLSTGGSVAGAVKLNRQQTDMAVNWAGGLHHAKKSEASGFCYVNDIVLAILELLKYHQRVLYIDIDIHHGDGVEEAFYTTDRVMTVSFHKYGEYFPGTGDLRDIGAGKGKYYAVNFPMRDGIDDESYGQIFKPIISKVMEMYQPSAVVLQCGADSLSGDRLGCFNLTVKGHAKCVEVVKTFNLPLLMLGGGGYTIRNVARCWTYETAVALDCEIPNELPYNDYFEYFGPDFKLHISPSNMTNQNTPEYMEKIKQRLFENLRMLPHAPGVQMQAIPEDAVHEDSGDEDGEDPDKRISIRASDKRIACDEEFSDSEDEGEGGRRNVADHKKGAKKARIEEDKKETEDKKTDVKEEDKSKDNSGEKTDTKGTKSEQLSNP
Chain of Histone deacetylase 1 (Q13547 whole entry): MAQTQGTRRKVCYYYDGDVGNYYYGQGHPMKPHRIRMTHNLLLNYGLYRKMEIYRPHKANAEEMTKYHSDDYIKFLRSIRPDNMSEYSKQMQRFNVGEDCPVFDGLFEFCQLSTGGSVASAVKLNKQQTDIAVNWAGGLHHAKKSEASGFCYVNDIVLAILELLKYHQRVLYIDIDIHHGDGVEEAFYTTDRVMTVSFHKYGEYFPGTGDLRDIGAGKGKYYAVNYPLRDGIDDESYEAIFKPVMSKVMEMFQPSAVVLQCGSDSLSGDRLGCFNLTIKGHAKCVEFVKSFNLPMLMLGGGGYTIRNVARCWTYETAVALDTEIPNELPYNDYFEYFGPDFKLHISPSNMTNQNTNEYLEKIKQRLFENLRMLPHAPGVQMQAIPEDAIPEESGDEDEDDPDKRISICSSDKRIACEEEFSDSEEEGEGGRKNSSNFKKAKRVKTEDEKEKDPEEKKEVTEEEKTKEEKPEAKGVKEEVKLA

As to `O=C(/C=C/c1ccc(S(=O)(=O)NCCc2cccc3[nH]ccc23)cc1)NO`, the GI50 turned out to be 250 nM in [1], 140 nM in series [3], 240 nM in series [4] and 320 nM in series [18]. Besides, the 50% inhibitory concentration (IC50) is 1.28 nM in series [2]; over 100 nM in series [7]; 8.56 nM in [10]; 0.9 nM in [11]; over 100 nM in series [14]; 8.32 nM in series [16]. In addition, the inhibition in vivo at 20 mg/kg in series [5] worked out at 51.6%. In addition, in [6], the outcome was Active. For the same compound, the inhibition result in series [8] and in series [9] was “Active” in each case. The inhibition in vivo at 40 mg/kg in series [12] turned out to be 62.2%. Besides, the Activity entry in [13] is “Dose-dependent effect”; in series [15], “Dose-dependent effect”; in series [19], “Non-Toxic”. The outcome in series [17] was inactive.
Regarding `O=C(/C=C/c1ccc(S(=O)(=O)NCc2cccc3[nH]ccc23)cc1)NO`, the GI50 in series [1] turned out to be 1650 nM; in [3] it was 860 nM; in series [4], 4560 nM; in series [18], 3550 nM. Further, in series [10], the IC50 was found to be 7.17 nM.
Regarding `Nc1ccccc1NC(=O)c1ccc(CNC(=O)OCc2cccnc2)cc1` [ENTINOSTAT], the concentration for 50% growth inhibition (GI50) was determined as 5760 nM in series [1], 430 nM in [3], 6900 nM in series [4] and 1410 nM in series [18]. Besides, the half-maximal inhibitory concentration (IC50) in series [10] was over 1000 nM.
Taken in the same sequence, the figures for `O=C(/C=C/c1ccc(S(=O)(=O)Nc2cccc3[nH]ccc23)cc1)NO` were over 10000 nM, 3490 nM, over 10000 nM, over 10000 nM and over 1000 nM.
`O=C(/C=C/c1cccc(S(=O)(=O)Nc2ccccc2)c1)NO` [BELINOSTAT]: the 50% growth inhibitory concentration (GI50) in series [1] amounted to 230 nM; in series [3], 310 nM; in [4] it was 650 nM; in [18], 280 nM. Further, the 50% inhibitory concentration (IC50) in [7] is over 1000 nM; in series [10] it was 81 nM.
Regarding `O=C(/C=C/c1ccc(S(=O)(=O)NCCc2ccc3[nH]ccc3c2)cc1)NO`, the GI50 in [1] is 600 nM; in series [3], 310 nM; in series [4], 3970 nM; in series [18] it was 9910 nM. Besides, the concentration for half-maximal inhibition (IC50) in [10] came out at 76.1 nM.
For the compound `O=C(CCCCCCC(=O)Nc1ccccc1)NO` [VORINOSTAT], 131 nM corresponded to half-maximal inhibition in series [10] (IC50).
Consider `COc1ccc(S(=O)(=O)n2ccc3c(CCNS(=O)(=O)c4ccc(/C=C/C(=O)NO)cc4)cccc32)cc1`, for which the GI50 amounted to 4350 nM in series [1], 2880 nM in series [3], 12500 nM in series [4] and 5850 nM in [18]. In [10], this compound came in with a half-maximal inhibitory concentration (IC50) of 60 nM.
On the same counts, the results for `O=C(/C=C/c1cccc(S(=O)(=O)NCCc2cccc3[nH]ccc23)c1)NO` are 870 nM, 310 nM, 3850 nM, 2060 nM and 30.4 nM.
On the same counts, the results for `O=C(/C=C/c1cccc(S(=O)(=O)NCCc2ccc3[nH]ccc3c2)c1)NO` are 820 nM, 330 nM, 2780 nM, 2470 nM and 52.2 nM.
In the case of `Cn1ccc2c(CCNS(=O)(=O)c3ccc(/C=C/C(=O)NO)cc3)cccc21`, the GI50 came to 250 nM in series [1], 150 nM in series [3], 160 nM in series [4] and 80 nM in series [18]. In addition, the IC50 in [2] was 1.34 nM; in series [7] it was over 100 nM; in series [10], 14.3 nM; in series [11] it was 0.53 nM; in series [14] it was over 100 nM; in [16], 6.8 nM.

As a reminder, the GI50 is the concentration at which growth is held to half of that of the control. Low values mean more potent growth inhibition, high ones less potent growth inhibition. In general, IC50 refers to the concentration that inhibits the measured activity by half.
